Experimental findings from ChEMBL document CHEMBL1136635, “Modification of the N-terminus of peptidomimetic protein tyrosine phosphatase 1B (PTP1B) inhibitors: identification of analogues with cellular activity” (Bioorg Med Chem Lett, 2003) are described below.

In assay [1] the target is T1, Tyrosine-protein phosphatase non-receptor type 11 (Homo sapiens) (UniProt Q06124).
T1 sequence (whole entry): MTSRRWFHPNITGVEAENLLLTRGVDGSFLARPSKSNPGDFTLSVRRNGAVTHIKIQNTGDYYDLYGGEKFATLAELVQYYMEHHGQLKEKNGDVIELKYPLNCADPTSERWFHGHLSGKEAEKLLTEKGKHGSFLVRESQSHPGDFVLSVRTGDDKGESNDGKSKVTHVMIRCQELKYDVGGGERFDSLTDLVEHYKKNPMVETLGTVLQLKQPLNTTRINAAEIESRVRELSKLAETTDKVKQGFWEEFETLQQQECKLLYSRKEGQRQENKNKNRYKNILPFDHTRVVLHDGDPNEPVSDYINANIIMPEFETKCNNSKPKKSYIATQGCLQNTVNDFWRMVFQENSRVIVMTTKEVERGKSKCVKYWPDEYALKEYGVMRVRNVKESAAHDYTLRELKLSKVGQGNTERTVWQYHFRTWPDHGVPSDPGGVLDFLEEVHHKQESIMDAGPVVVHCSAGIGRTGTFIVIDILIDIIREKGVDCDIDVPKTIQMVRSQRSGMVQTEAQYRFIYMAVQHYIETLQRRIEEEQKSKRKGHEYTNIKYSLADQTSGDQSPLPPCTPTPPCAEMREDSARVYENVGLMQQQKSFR
Kind of assay: Inhibition of recombinant human phosphatase (SHP-2) at a concentration of 100 uM. Summed up:
(§1)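 Purified recombinant human enzyme constructs; PTP1B is a C-terminally truncated soluble form, tested alongside LAR and SHP-2. Activity is read as the initial rate of p-nitrophenyl phosphate (pNPP) hydrolysis and reported as percent inhibition. PTP1B is tested at 100, 10 and 1 µM, or 10 and 1 µM in the salicylate series; LAR and SHP-2 at 100 µM.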

In assay [2] the target is T2, Tyrosine-protein phosphatase non-receptor type 1 (Homo sapiens) (UniProt P18031).
T2 sequence (whole entry): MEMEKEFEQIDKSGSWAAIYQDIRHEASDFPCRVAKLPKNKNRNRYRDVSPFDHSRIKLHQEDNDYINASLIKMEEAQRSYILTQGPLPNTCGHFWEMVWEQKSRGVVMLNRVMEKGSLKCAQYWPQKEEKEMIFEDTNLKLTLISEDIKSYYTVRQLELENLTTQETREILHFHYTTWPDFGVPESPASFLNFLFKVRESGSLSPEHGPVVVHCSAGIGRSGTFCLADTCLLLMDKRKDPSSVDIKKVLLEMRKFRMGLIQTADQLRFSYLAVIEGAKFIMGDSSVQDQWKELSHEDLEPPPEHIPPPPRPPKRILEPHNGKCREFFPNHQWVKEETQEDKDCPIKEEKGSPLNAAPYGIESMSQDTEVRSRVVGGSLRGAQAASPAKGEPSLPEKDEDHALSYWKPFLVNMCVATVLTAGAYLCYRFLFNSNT
As to the kind of experiment: Inhibitory activity against human protein tyrosine phosphatase 1B (PTP1B) at a concentration of 100 uM. Summed up:
as §1

A short description of assay [3]: Uptake of 2-DOG (2-deoxyglucose) into L6 myocytes in the presence of half-maximal concentration of insulin at 100 uM. Type of assay: functional, Rattus norvegicus. Summed up: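 L6 myotubes are exposed to compound at 100 µM with 10 nM insulin, a dose eliciting about 50% of maximal uptake. The initial rate of 2-[3H]deoxyglucose uptake is measured, with L-[14C]glucose marking extracellular space, and normalized to recovered lysate protein. Net insulin-dependent transport with inhibitor is expressed as a percent of that without inhibitor.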

The target of assay [4] is T2, Tyrosine-protein phosphatase non-receptor type 1 (Homo sapiens). As to the kind of experiment: Inhibitory activity against human protein tyrosine phosphatase 1B (PTP1B) at a concentration of 1 uM. Summed up: as §1
Assay [5] has as its target Receptor-type tyrosine-protein phosphatase F (Homo sapiens) (UniProt P10586). Kind of assay: Inhibitory activity against phosphatase (LAR) at a concentration of 100 uM. Summed up: as §1
Assay [6] concerns the target T2, Tyrosine-protein phosphatase non-receptor type 1 (Homo sapiens). As to the kind of experiment: Inhibitory activity against human protein tyrosine phosphatase 1B (PTP1B) at a concentration of 10 uM. Summed up: as §1
The target of assay [7] is T3, Tyrosine-protein phosphatase non-receptor type 1 (Homo sapiens, UniProt P18031).
T3 sequence (P18031 whole entry): T2 sequence (whole entry)
Kind of assay: Inhibitory activity against human protein tyrosine phosphatase 1B (PTP1B). The procedure, abridged: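 Ki against a C-terminally truncated, soluble recombinant human PTP1B. Initial rates of pNPP hydrolysis are measured, and the Ki is computed by the Cornish-Bowden direct linear method.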

pKi: −log10 of the molar value. Square brackets hold non-standard residues; d marks the D form. Peptide text beside a SMILES is read from it. sY = N[C@@H](Cc1ccc(OS(=O)(=O)O)cc1)C(=O)O; Nle = CCCC[C@H](N)C(=O)O

Chain of Receptor-type tyrosine-protein phosphatase F (Homo sapiens) (P10586 whole entry): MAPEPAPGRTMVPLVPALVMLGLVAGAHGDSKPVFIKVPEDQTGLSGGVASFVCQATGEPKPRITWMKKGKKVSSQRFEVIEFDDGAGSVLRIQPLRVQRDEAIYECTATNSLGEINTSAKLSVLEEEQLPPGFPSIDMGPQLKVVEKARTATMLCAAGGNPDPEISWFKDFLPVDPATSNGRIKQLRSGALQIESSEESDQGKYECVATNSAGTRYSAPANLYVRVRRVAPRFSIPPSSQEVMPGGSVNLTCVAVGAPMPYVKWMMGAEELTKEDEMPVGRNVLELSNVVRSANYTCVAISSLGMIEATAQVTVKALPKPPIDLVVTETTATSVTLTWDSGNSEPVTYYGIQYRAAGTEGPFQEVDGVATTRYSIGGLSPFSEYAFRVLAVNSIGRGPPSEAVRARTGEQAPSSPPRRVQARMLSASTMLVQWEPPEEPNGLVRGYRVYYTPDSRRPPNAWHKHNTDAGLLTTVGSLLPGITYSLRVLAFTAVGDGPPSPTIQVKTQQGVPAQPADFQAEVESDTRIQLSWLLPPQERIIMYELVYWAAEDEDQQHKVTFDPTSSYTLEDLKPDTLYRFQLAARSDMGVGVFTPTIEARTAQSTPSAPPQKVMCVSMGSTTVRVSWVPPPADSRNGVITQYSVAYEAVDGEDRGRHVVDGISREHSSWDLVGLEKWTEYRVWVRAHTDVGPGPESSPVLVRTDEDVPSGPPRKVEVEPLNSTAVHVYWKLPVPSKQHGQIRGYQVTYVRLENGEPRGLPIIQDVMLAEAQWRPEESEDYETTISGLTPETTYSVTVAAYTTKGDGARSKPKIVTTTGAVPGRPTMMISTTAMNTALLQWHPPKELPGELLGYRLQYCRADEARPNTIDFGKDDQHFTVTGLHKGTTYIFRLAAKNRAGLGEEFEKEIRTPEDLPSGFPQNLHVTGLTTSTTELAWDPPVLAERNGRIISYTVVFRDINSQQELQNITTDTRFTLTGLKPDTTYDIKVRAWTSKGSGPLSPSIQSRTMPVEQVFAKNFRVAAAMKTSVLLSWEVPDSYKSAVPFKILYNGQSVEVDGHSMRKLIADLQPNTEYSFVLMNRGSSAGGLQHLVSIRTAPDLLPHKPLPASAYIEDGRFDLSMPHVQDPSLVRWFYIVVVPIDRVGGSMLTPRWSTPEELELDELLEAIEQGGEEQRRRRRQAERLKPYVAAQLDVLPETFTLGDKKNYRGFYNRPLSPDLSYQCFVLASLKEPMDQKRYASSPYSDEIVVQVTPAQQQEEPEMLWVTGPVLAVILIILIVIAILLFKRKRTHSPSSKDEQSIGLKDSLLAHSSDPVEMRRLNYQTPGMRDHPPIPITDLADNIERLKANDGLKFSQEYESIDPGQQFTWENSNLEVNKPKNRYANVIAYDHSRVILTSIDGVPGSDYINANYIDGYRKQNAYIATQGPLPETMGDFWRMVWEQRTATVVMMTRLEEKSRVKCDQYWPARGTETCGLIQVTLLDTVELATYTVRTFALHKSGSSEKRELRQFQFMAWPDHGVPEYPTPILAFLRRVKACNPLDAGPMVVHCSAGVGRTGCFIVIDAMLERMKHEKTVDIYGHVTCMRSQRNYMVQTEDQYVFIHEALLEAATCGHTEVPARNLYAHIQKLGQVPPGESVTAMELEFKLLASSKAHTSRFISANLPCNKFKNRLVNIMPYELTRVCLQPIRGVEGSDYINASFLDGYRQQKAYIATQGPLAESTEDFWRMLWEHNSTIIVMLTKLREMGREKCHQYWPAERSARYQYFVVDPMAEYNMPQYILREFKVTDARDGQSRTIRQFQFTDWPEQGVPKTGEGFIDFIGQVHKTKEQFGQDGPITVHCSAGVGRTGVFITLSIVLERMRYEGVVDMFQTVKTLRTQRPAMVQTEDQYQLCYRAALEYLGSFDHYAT

One may read the inhibition as how much of the control response was suppressed. Consider `CCCCCNC(=O)[C@H](Cc1ccc(OC(C(=O)O)C(=O)O)cc1)NC(=O)[C@H](Cc1ccc2ccccc2c1)NC(=O)OC(C)(C)C`, for which the inhibition in assay [1] came to 3%; in assay [2], 90%; in assay [4], 3%; in assay [5], 4%; in assay [6], 29%. Moreover, the “Control Uptake” value in assay [3] is listed as 62%.
Turning to `CCCCCNC(=O)[C@H](Cc1ccc(OC(C(=O)O)C(=O)O)cc1)NC(=O)[C@H](COCc1ccccc1)NC(=O)OC(C)(C)C`, the inhibition came to 0% in assay [1]; 71% in assay [2]; 3% in assay [4]; 3% in assay [5]; 19% in assay [6]. The “Control Uptake” value in assay [3] came to 79%.
With `CCCCCNC(=O)[C@H](Cc1ccc(OC(C(=O)O)C(=O)O)cc1)NC(=O)[C@H](CCc1ccccc1)NC(=O)OC(C)(C)C`, the inhibition in assay [1] is 0%; in assay [2] it was 77%; in assay [4] it was 2%; in assay [5] it was 7%; in assay [6], 17%. Besides, the “Control Uptake” value in assay [3] is on record as 104%.
Consider `CCCCCNC(=O)[C@H](Cc1ccc(OC(C(=O)O)C(=O)O)cc1)NC(=O)[C@H](Cc1ccccc1)NC(=O)CCNC(=O)OC(C)(C)C`, for which the inhibition in assay [1] came out at 8%; in assay [2], 93%; in assay [4], 14%; in assay [5], 2%; in assay [6], 62%. Moreover, the “Control Uptake” value in assay [3] was found to be 87%.
Consider `CCCCCNC(=O)[C@H](Cc1ccc(OC(C(=O)O)C(=O)O)cc1)NC(=O)[C@H](CSCc1ccccc1)NC(=O)OC(C)(C)C`, for which the inhibition in assay [1] was 0%; in assay [2], 83%; in assay [4], 3%; in assay [5] it was 0%; in assay [6], 16%. Further, the “Control Uptake” value in assay [3] is 89%.
Regarding `CCCCCNC(=O)[C@H](Cc1ccc(OC(C(=O)O)C(=O)O)cc1)NC(=O)[C@H](Cc1c(F)c(F)c(F)c(F)c1F)NC(=O)OC(C)(C)C`, the inhibition is 0% in assay [1]; 80% in assay [2]; 5% in assay [4]; 8% in assay [5]; 25% in assay [6]. Also, the “Control Uptake” value in assay [3] is recorded as 100%.
On to `CCCCCNC(=O)[C@H](Cc1ccc(OC(C(=O)O)C(=O)O)cc1)NC(=O)[C@H](Cc1c[nH]c2ccccc12)NC(=O)OC(C)(C)C`, for which the inhibition worked out at 9% in assay [1]; 89% in assay [2]; 10% in assay [4]; 18% in assay [5]; 44% in assay [6]. Besides, in assay [3], the “Control Uptake” value was 92%.
In the case of `CCCCCNC(=O)[C@H](Cc1ccc(OC(C(=O)O)C(=O)O)cc1)NC(=O)[C@H](CC[S+](C)[O-])NC(=O)OC(C)(C)C` (stereo not given in full), the inhibition in assay [1] turned out to be 6%; in assay [2], 67%; in assay [4] it was 7%; in assay [5] it was 0%; in assay [6], 21%. In addition, the “Control Uptake” value in assay [3] was found to be 70%.
As to `CCCCCNC(=O)[C@H](Cc1ccc(OC(C(=O)O)C(=O)O)cc1)NC(=O)[C@H](Cc1ccccc1)NC(=O)CCN(CC)CC`, the inhibition came to 14% in assay [1]; 92% in assay [2]; 12% in assay [4]; 0% in assay [5]; 54% in assay [6]. Besides, the “Control Uptake” value in assay [3] stood at 89%.
Regarding `CCCCCNC(=O)[C@H](Cc1ccc(OC(C(=O)O)C(=O)O)cc1)NC(=O)[C@H](Cc1ccccc1)NS(=O)(=O)Cc1ccccc1`, the inhibition in assay [1] was determined as 10%; in assay [2] it was 62%; in assay [4], 4%; in assay [5], 6%; in assay [6], 16%. In addition, in assay [3], the “Control Uptake” value was found to be 98%.
As for `CCCCCNC(=O)[C@H](Cc1ccc(OC(C(=O)O)C(=O)O)cc1)NC(=O)[C@H](Cc1ccccc1)NC(=O)CCOC`, the inhibition in assay [1] turned out to be 11%; in assay [2], 94%; in assay [4], 19%; in assay [5], 6%; in assay [6], 65%. The “Control Uptake” value in assay [3] stood at 104%.
As for `CCCCCNC(=O)[C@H](Cc1ccc(OC(C(=O)O)C(=O)O)cc1)NC(=O)[C@H](Cc1ccccc1)NS(C)(=O)=O`, the inhibition is 8% in assay [1]; 86% in assay [2]; 9% in assay [4]; 0% in assay [5]; 40% in assay [6]. In addition, the “Control Uptake” value in assay [3] worked out at 93%.
For the molecule `CCCCCNC(=O)[C@H](Cc1ccc(OC(C(=O)O)C(=O)O)cc1)NC(=O)[C@H](CC(N)=O)NC(=O)OC(C)(C)C`, the inhibition in assay [1] turned out to be 8%; in assay [2], 85%; in assay [4], 9%; in assay [5] it was 0%; in assay [6] it was 40%. For the same molecule, in assay [3], the “Control Uptake” value worked out at 110%.
As for `CCCCCNC(=O)[C@H](Cc1ccc(OC(C(=O)O)C(=O)O)cc1)NC(=O)[C@H](Cc1ccccc1)NC(=O)NC(C)(C)C`, the inhibition was 6% in assay [1]; 86% in assay [2]; 9% in assay [4]; 21% in assay [5]; 40% in assay [6]. In addition, in assay [3], the “Control Uptake” value stood at 93%.
As usually defined, the pKi is the Ki on a negative log10 scale, so that one unit is a factor of ten. The low end stands for a large Ki, the high end for a small Ki. With `CCCCCNC(=O)[C@H](Cc1ccc(OCC(=O)O)c(C(=O)O)c1)NC(=O)[C@H](Cc1ccccc1)NC(=O)CCC(=O)O`, in assay [7], the negative-log Ki (pKi) is 6.66.
Regarding `CCCC[C@H](NC(=O)[C@H](Cc1ccc(OS(=O)(=O)O)cc1)NC(=O)[C@H](CC(=O)O)NC(C)=O)C(N)=O` (Ac-Asp-[sY]-[Nle]-NH2), in assay [7], the pKi was 5.30. Compared with the last molecule, the pKi is 1.36 log units lower.
Turning to `CCCCCNC(=O)[C@H](Cc1ccc(OC(C(=O)O)C(=O)O)cc1)NC(=O)[C@H](Cc1ccc(O)cc1)NC(=O)OC(C)(C)C`, the inhibition is 5% in assay [1]; 90% in assay [2]; 10% in assay [4]; 0% in assay [5]; 50% in assay [6]. Further, the “Control Uptake” value in assay [3] stood at 96%.
Take `CCCCCNC(=O)[C@H](Cc1ccc(OC(C(=O)O)C(=O)O)cc1)NC(=O)[C@H](CC1CCCCC1)NC(=O)OC(C)(C)C`: the inhibition in assay [1] was found to be 0%; in assay [2], 88%; in assay [4], 1%; in assay [5], 4%; in assay [6], 18%. Also, the “Control Uptake” value in assay [3] turned out to be 93%.
As for `CCCCCNC(=O)[C@H](Cc1ccc(OC(C(=O)O)C(=O)O)cc1)NC(=O)[C@H](CCSC)NC(=O)OC(C)(C)C`, the inhibition in assay [1] came to 4%; in assay [2] it was 82%; in assay [4] it was 5%; in assay [5], 0%; in assay [6] it was 25%. Moreover, the “Control Uptake” value in assay [3] amounted to 74%.
In the case of `CCCCCNC(=O)[C@H](Cc1ccc(OC(C(=O)O)C(=O)O)cc1)NC(=O)[C@H](CC(C)C)NC(=O)OC(C)(C)C`, the inhibition is 5% in assay [1]; 76% in assay [2]; 4% in assay [4]; 3% in assay [5]; 24% in assay [6]. Moreover, the “Control Uptake” value in assay [3] is 84%.
